≈ marks a conversion by molar mass, not a printed value.
Columns and labels:
[1] = Cytotoxicity against human MT4 cells assessed as decrease in cell viability after 5 days by MTT assay; format: toxicity, cell-based
Method in brief: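 MT-4 cells in mock-infected wells of the anti-HIV MTT setup. Compounds in serial five-fold dilutions in triplicate, cells at 6 × 10^5 cells/mL. Absorbance at 540 and 690 nm, median OD of three wells. CC50 is the concentration that lowers OD540 of the mock-infected control by 50%.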

[2] = Cytotoxicity against human CCRF-CEM cells assessed as cell growth at 10^-5 M after 48 hrs by SRB assay relative to control; format: functional; settings: read-out: Activity
Method in brief: (§1)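 NCI single-dose primary screen run under the US NCI protocol. Compounds tested at 10 µM across the 60-cell-line panel, with growth percent reported for each line.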

[3] = Cytotoxicity against human K562 cells assessed as cell growth at 10^-5 M after 48 hrs by SRB assay relative to control; format: functional; settings: K562, 48 h, read-out: Activity; method in brief: as §1
[4] = Cytotoxicity against human MOLT4 cells assessed as cell growth at 10^-5 M after 48 hrs by SRB assay relative to control; format: functional; settings: MOLT-4, 48 h, read-out: Activity; method in brief: as §1
[5] = Cytotoxicity against human RPMI8226 cells assessed as cell growth at 10^-5 M after 48 hrs by SRB assay relative to control; format: functional; settings: RPMI-8226, 48 h, read-out: Activity; method in brief: as §1
[6] = Cytotoxicity against human SR cells assessed as cell growth at 10^-5 M after 48 hrs by SRB assay relative to control; format: functional; settings: read-out: Activity
Method in brief: (§2)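 Single-dose NCI 60-cell-line screen run under the US NCI protocol. Compounds tested at 10 µM. Read-out is growth percent for each cell line.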

[7] = Cytotoxicity against human A549 cells assessed as cell growth at 10^-5 M after 48 hrs by SRB assay relative to control; format: functional; settings: A549, 48 h, read-out: Activity; method in brief: as §1
[8] = Cytotoxicity against human HOP62 cells assessed as cell growth at 10^-5 M after 48 hrs by SRB assay relative to control; format: functional; settings: HOP-62, 48 h, read-out: Activity; method in brief: as §1
[9] = Cytotoxicity against human HOP92 cells assessed as cell growth at 10^-5 M after 48 hrs by SRB assay relative to control; format: functional; settings: HOP-92, 48 h, read-out: Activity; method in brief: as §1
[10] = Cytotoxicity against human NCI-H23 cells assessed as cell growth at 10^-5 M after 48 hrs by SRB assay relative to control; format: functional; settings: NCI-H23, 48 h, read-out: Activity; method in brief: as §1
[11] = Cytotoxicity against human NCI-H322M cells assessed as cell growth at 10^-5 M after 48 hrs by SRB assay relative to control; format: functional; settings: read-out: Activity; method in brief: as §1
[12] = Cytotoxicity against human NCI-H522 cells assessed as cell growth at 10^-5 M after 48 hrs by SRB assay relative to control; format: functional; settings: NCI-H522, 48 h, read-out: Activity; method in brief: as §1
[13] = Cytotoxicity against human HCC2998 cells assessed as cell growth at 10^-5 M after 48 hrs by SRB assay relative to control; format: functional; settings: HCC 2998, 48 h, read-out: Activity; method in brief: as §1
[14] = Cytotoxicity against human KM12 cells assessed as cell growth at 10^-5 M after 48 hrs by SRB assay relative to control; format: functional; settings: KM12, 48 h, read-out: Activity; method in brief: as §1
[15] = Cytotoxicity against human SW620 cells assessed as cell growth at 10^-5 M after 48 hrs by SRB assay relative to control; format: functional; settings: SW-620, 48 h, read-out: Activity; method in brief: as §2
[16] = Cytotoxicity against human SF268 cells assessed as cell growth at 10^-5 M after 48 hrs by SRB assay relative to control; format: functional; settings: SF-268, 48 h, read-out: Activity; method in brief: as §1
[17] = Cytotoxicity against human SF539 cells assessed as cell growth at 10^-5 M after 48 hrs by SRB assay relative to control; format: functional; settings: SF-539, 48 h, read-out: Activity; method in brief: as §2
[18] = Cytotoxicity against human SNB75 cells assessed as cell growth at 10^-5 M after 48 hrs by SRB assay relative to control; format: functional; settings: SNB-75, 48 h, read-out: Activity; method in brief: as §2
[19] = Cytotoxicity against human LOXIMVI cells assessed as cell growth at 10^-5 M after 48 hrs by SRB assay relative to control; format: functional; settings: LOX IMVI, read-out: Activity; method in brief: as §1
[20] = Cytotoxicity against human MALME-3M cells assessed as cell growth at 10^-5 M after 48 hrs by SRB assay relative to control; format: functional; settings: read-out: Activity; method in brief: as §1
[21] = Cytotoxicity against human SK-MEL-2 cells assessed as cell growth at 10^-5 M after 48 hrs by SRB assay relative to control; format: functional; settings: SK-MEL-2, 48 h, read-out: Activity; method in brief: as §2
[22] = Cytotoxicity against human UACC257 cells assessed as cell growth at 10^-5 M after 48 hrs by SRB assay relative to control; format: functional; settings: UACC-257, 48 h, read-out: Activity; method in brief: as §2
[23] = Cytotoxicity against human UACC62 cells assessed as cell growth at 10^-5 M after 48 hrs by SRB assay relative to control; format: functional; settings: UACC-62, 48 h, read-out: Activity; method in brief: as §2
[24] = Cytotoxicity against human OVCAR3 cells assessed as cell growth at 10^-5 M after 48 hrs by SRB assay relative to control; format: functional; settings: OVCAR-3, 48 h, read-out: Activity; method in brief: as §1
[25] = Cytotoxicity against human OVCAR8 cells assessed as cell growth at 10^-5 M after 48 hrs by SRB assay relative to control; format: functional; settings: OVCAR-8, 48 h, read-out: Activity; method in brief: as §1
[26] = Cytotoxicity against human 786-0 cells assessed as cell growth at 10^-5 M after 48 hrs by SRB assay relative to control; format: functional; settings: 786-0, 48 h, read-out: Activity; method in brief: as §1
[27] = Cytotoxicity against human A498 cells assessed as cell growth at 10^-5 M after 48 hrs by SRB assay relative to control; format: functional; settings: A498, 48 h, read-out: Activity; method in brief: as §1
[28] = Cytotoxicity against human ACHN cells assessed as cell growth at 10^-5 M after 48 hrs by SRB assay relative to control; format: functional; settings: read-out: Activity; method in brief: as §1
[29] = Cytotoxicity against human RXF393 cells assessed as cell growth at 10^-5 M after 48 hrs by SRB assay relative to control; format: functional; settings: RXF 393, 48 h, read-out: Activity; method in brief: as §1
[30] = Cytotoxicity against human TK10 cells assessed as cell growth at 10^-5 M after 48 hrs by SRB assay relative to control; format: functional; settings: TK-10, 48 h, read-out: Activity; method in brief: as §2
[31] = Cytotoxicity against human DU145 cells assessed as cell growth at 10^-5 M after 48 hrs by SRB assay relative to control; format: functional; settings: DU-145, 48 h, read-out: Activity; method in brief: as §1
[32] = Cytotoxicity against human MCF7 cells assessed as cell growth at 10^-5 M after 48 hrs by SRB assay relative to control; format: functional; settings: MCF7, 48 h, read-out: Activity; method in brief: as §1
[33] = Cytotoxicity against human Hs 578T cells assessed as cell growth at 10^-5 M after 48 hrs by SRB assay relative to control; format: functional; settings: read-out: Activity; method in brief: as §1
[34] = Cytotoxicity against human T47D cells assessed as cell growth at 10^-5 M after 48 hrs by SRB assay relative to control; format: functional; settings: read-out: Activity; method in brief: as §2
[35] = Cytotoxicity against human MDA-MB-468 cells assessed as cell growth at 10^-5 M after 48 hrs by SRB assay relative to control; format: functional; settings: MDA-MB-468, 48 h, read-out: Activity; method in brief: as §1

Compound	CC50 at 120 h [1]	growth at 10 µM [2]	growth at 10 µM [3]	growth at 10 µM [4]	growth at 10 µM [5]	growth at 10 µM [6]	growth at 10 µM [7]	growth at 10 µM [8]	growth at 10 µM [9]	growth at 10 µM [10]	growth at 10 µM [11]	growth at 10 µM [12]	growth at 10 µM [13]	growth at 10 µM [14]	growth at 10 µM [15]	growth at 10 µM [16]	growth at 10 µM [17]	growth at 10 µM [18]	growth at 10 µM [19]	growth at 10 µM [20]	also measured
CC(=O)Nc1ccc(OCc2nnc(SCC(=O)Nc3ccc(Br)cc3)n2Cc2ccccc2)cc1	≥ 3.99 µg/mL	56.3%	28.9%	64.7%	72.2%	97.7%	78.5%	90.3%	70.9%	75.2%	81.2%	71.2%	85.6%	56.4%	59%	70.9%	92.8%	103%	33.4%	93.8%	growth at 10 µM [21]: 72.2%; growth at 10 µM [22]: 98.4%; growth at 10 µM [23]: 32.5%; growth at 10 µM [24]: 102%; growth at 10 µM [25]: 84.8%; growth at 10 µM [26]: 91.1%; growth at 10 µM [27]: 82.1%; growth at 10 µM [28]: 58.6%; growth at 10 µM [29]: 101%; growth at 10 µM [30]: 87.1%; growth at 10 µM [31]: 72.6%; growth at 10 µM [32]: 70.2%; growth at 10 µM [33]: 97.9%; growth at 10 µM [34]: 69.6%; growth at 10 µM [35]: 77.8%
Cc1ccc(C(C)C)c(OCc2nnc(SCC(=O)Nc3ccc(S(N)(=O)=O)cc3)n2Cc2ccccc2)c1	13 µg/mL (≈ 23 µM)	35.6%	78.4%	45.2%	40.8%	65.1%	50.6%	79.1%	75.2%	63.8%	89.3%	75.3%	73.8%	54.3%	91.7%	74%	89.5%	93.8%	68.2%	84.3%	growth at 10 µM [21]: 80.9%; growth at 10 µM [22]: 89%; growth at 10 µM [23]: 51.2%; growth at 10 µM [24]: 74.7%; growth at 10 µM [25]: 41.1%; growth at 10 µM [26]: 92.3%; growth at 10 µM [27]: 74.7%; growth at 10 µM [28]: 76%; growth at 10 µM [29]: 70.6%; growth at 10 µM [30]: 94%; growth at 10 µM [31]: 82.3%; growth at 10 µM [32]: 50%; growth at 10 µM [33]: 86.2%; growth at 10 µM [34]: 33.3%; growth at 10 µM [35]: 70.5%
Cc1ccc(C(C)C)c(OCc2nnc(SCC(=O)Nc3ccc(Cl)cc3)n2Cc2ccccc2)c1	65.9 µg/mL (≈ 126 µM)	72.7%	97.5%	73.7%	83.8%	-6.63%	27.9%	81.2%	78%	80.6%	72.5%	90.4%	89.7%	76.9%	65.9%	88.6%	85.4%	93.6%	64.4%	75.6%	growth at 10 µM [21]: 108%; growth at 10 µM [22]: 105%; growth at 10 µM [23]: 94%; growth at 10 µM [24]: 63.9%; growth at 10 µM [25]: 67.3%; growth at 10 µM [26]: 38.9%; growth at 10 µM [27]: 78%; growth at 10 µM [28]: 41.6%; growth at 10 µM [29]: 101%; growth at 10 µM [30]: 71.9%; growth at 10 µM [31]: 90.5%; growth at 10 µM [32]: 75.7%; growth at 10 µM [33]: 75.5%; growth at 10 µM [34]: 78.6%; growth at 10 µM [35]: 72.3%

Reference: ChEMBL document CHEMBL3861959, “Synthesis and antiproliferative evaluation of novel 2-(4H-1,2,4-triazole-3-ylthio)acetamide derivatives as inducers of apoptosis in cancer cells” (Eur J Med Chem, 2016)
